Laboratory results: ChEMBL document CHEMBL1138118, “Synthesis and anti-HSV-1 activity of quinolonic acyclovir analogues” (Bioorg Med Chem Lett, 2006)

What was measured:
[1] = tested on: Human alphaherpesvirus 1; test: Antiviral activity against HSV1 at 50 uM; assay type: functional; settings: Human alphaherpesvirus 1, ACR-29
Summary of the method: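 Vero cells (DMEM, 2% heat-inactivated FBS, 8% calf serum) were infected with HSV-1 strain ACR-29 at 1 PFU/cell for 2 h at 37 °C. The inoculum was then replaced with medium containing compound at 50 µM. After 3 days at 37 °C in 5% CO₂, supernatant titre (TCID50/mL) was measured by endpoint dilution (Reed–Muench) against untreated controls. Means of triplicates.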

[2] = tested on: Human alphaherpesvirus 1; test: Antiviral activity against HSV1 in vero cells; assay type: functional, organism-based; settings: Human alphaherpesvirus 1, Vero
Summary of the method: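 Yield reduction: confluent Vero cells were infected with HSV-1 ACR-29 at moi 1 pfu/cell for 1 h at 37 °C, washed, then given medium with varying compound concentrations. At 20 h they were freeze-thawed three times and spun at 400g for 10 min at 4 °C. Titre was read by plaque assay under 1% methylcellulose for 72 h with crystal violet stain. EC50 is the concentration inhibiting virus yield by 50%.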

[3] = tested on: Vero; test: Cytotoxicity against Vero cells by MTT assay; assay type: functional; settings: Chlorocebus sabaeus
Summary of the method: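 Uninfected Vero monolayers were exposed to a range of compound concentrations for 72 h at 37 °C. MTT ([…]) was then added for 4 h at 37 °C, followed by 10% SDS/0.01 N HCl overnight. Absorbance was read at 540 nm against a 690 nm reference. CC50 is the concentration reducing host-cell viability by 50%.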

[4] = tested on: Vero; test: Selectivity index (CC50/EC50) in Vero cells; assay type: functional
Summary of the method: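 Ratio of CC50 (uninfected Vero, 72 h exposure) to EC50 (HSV-1 ACR-29 virus-yield inhibition in Vero); the two were determined in parallel.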

[5] = tested on: Human alphaherpesvirus 1; test: Antiviral activity against HSV1 at 10 uM; assay type: functional; settings: Human alphaherpesvirus 1, ACR-29
Summary of the method: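 Vero cells (DMEM with 2% heat-inactivated FBS plus 8% calf serum) infected with HSV-1 strain ACR-29 at 1 PFU/cell for 2 h at 37 °C. The inoculum was replaced with medium containing compound at 10 µM; untreated infected controls got medium only. After 3 days at 37 °C in 5% CO2, supernatant titre was read by endpoint dilution (TCID50/mL, Reed-Muench). Values are means of triplicates.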

SMILES | inhibition at 50 µM [1] [%] | EC50 [2] [µM] | CC50 [3] [µM] | Selectivity index [4] | inhibition at 10 µM [5] [%]
O=C(O)c1cn(COCCO)c2ccc(Br)cc2c1=O | 58 |  |  |  | 
CCOC(=O)c1cn(COCCO)c2ccc(Br)cc2c1=O | 84 |  |  |  | 
Cc1ccc2c(c1)c(=O)c(C(=O)O)cn2COCCO | 93 | 2.2 | > 500 | >227 | 
O=C(O)c1cn(COCCO)c2cc(Cl)ccc2c1=O | 96 | 0.7 | 1200 | 1714 | 
CCOC(=O)c1cn(COCCO)c2cc(C)ccc2c1=O | 77 |  |  |  | 
CCOC(=O)c1cn(COCCO)c2ccc([N+](=O)[O-])cc2c1=O | 95 | 1.5 | 960 | 640 | 
CCOC(=O)c1cn(COCCO)c2cc([N+](=O)[O-])ccc2c1=O | 77 |  |  |  | 
CCOC(=O)c1cn(COCCO)c2cc(Cl)ccc2c1=O | 99 | 0.87 | 1200 | 1375 | 
CCOC(=O)c1cn(COCCO)c2ccc(OC)cc2c1=O | 99 | 3.2 | > 500 | >156 | 
O=C(O)c1cn(COCCO)c2ccc(Cl)cc2c1=O | 98 | 1.1 | 1400 | 1273 | 
CCOC(=O)c1cn(COCCO)c2cc(F)ccc2c1=O | 65 |  |  |  | 
COc1ccc2c(c1)c(=O)c(C(=O)O)cn2COCCO | 89 |  |  |  | 
O=C(O)c1cn(COCCO)c2ccc(F)cc2c1=O | 70 |  |  |  | 
O=C(O)c1cn(COCCO)c2ccc([N+](=O)[O-])cc2c1=O | 70 |  |  |  | 
COc1ccc2c(=O)c(C(=O)O)cn(COCCO)c2c1 | 79 |  |  |  | 
O=C(O)c1cn(COCCO)c2cc([N+](=O)[O-])ccc2c1=O | 77 |  |  |  | 
Cc1ccc2c(=O)c(C(=O)O)cn(COCCO)c2c1 | 79 |  |  |  | 
CCOC(=O)c1cn(COCCO)c2ccc(Cl)cc2c1=O | 97 | 0.8 | 1250 | 1562 | 
CCOC(=O)c1cn(COCCO)c2ccc(C)cc2c1=O | 82 |  |  |  | 
CCOC(=O)c1cn(COCCO)c2ccc(F)cc2c1=O | 97 | 2.3 | > 500 | >217 | 
Nc1nc2c(ncn2COCCO)c(=O)[nH]1 [ACYCLOVIR] |  | 1.09 | 960 | 880 | 96
CCOC(=O)c1cn(COCCO)c2cc(OC)ccc2c1=O | 89 |  |  |  | 
O=C(O)c1cn(COCCO)c2cc(F)ccc2c1=O | 97 | 1.4 | > 500 | >357 | 
